Source: PubChem BioAssay (several laboratories)
EBNA-1 inhibitor: blocks EBNA-1 binding to DNA; EBNA-1 DNA binding, fluorescence polarization; AID 1950; inhibition, % at 14.8 µM; 0.34% of 300,000 active; in the data active = inhibition above about 28%
Apaf1 inhib: inhibitors of human Apaf-1 apoptosome | AID 489030 | O14727 | 0.71% of 330,000 active | reconstituted apoptosome caspase-3 activity, DEVD-Rh110 fluorescence | inhibition, % at 20 µM; active = inhibition of at least 40% at 20 µM;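 also: plate controls were DMSO wells for no effect and DEVD-CHO caspase inhibitor wells for full effect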
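System: reconstituted apoptosome with Apaf-1, cytochrome c, caspase-9, procaspase-3, dATP; Signal: Rh110 fluorescence intensity; Schedule: 30 min compound preincubation, 50 min activation, room temperature; Reagent: cytochrome c trigger plus (Z-DEVD)2-Rh110 caspase-3 substrate.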
ZTA DNA inh: blocks Epstein-Barr virus ZTA, an EBNA-1 counter-screen; 0.15% of 320,000 active; ZTA-DNA binding, fluorescence polarization; inhibition, % at 11 µM; AID 2234; P03206; in the data active = inhibition above about 33%
Target sequence (P03206 whole entry, looked up): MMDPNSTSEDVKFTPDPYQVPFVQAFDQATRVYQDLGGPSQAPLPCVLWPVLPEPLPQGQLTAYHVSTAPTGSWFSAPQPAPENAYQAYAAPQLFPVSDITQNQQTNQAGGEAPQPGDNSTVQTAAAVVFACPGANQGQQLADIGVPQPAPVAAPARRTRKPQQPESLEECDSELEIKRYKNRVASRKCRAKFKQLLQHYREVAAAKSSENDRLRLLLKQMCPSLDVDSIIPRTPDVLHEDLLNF
UBC13 polyUb: human UBC13 polyubiquitination inhibition. P61088. UBC13 polyubiquitin chain formation, TR-FRET. inhibition, % at 20 µM. 0.47% of 330,000 active. AID 485273; in the data active = inhibition above about 45%, passing the limit was not always enough
Target sequence (P61088 whole entry, looked up): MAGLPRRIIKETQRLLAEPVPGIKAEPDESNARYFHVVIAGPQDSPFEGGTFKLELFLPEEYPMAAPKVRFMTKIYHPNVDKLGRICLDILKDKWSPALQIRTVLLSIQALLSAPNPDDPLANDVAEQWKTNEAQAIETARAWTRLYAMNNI
PREPL inh: inhibits the human prolyl oligopeptidase-like enzyme. 0.68% of 320,000 active. recombinant PREPL, fluorescence polarization activity-based probe. inhibition, % at 5.96 µM; in the data active = inhibition above about 43%;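 also: 0% = enzyme with DMSO and 100% = wells lacking enzyme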
Apaf-1 inh conf2: Apaf-1 inhibition, single-dose confirmed; inhibition, % at 20 µM; AID 504614; 25% of 1,800 active; reconstituted apoptosome, caspase-3 DEVD-Rh110 fluorescence; shares compounds with Apaf1 inhib;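 active = mean inhibition of at least 40% at 20 µM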;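 also: plate controls were DMSO wells for no effect and DEVD-CHO caspase inhibitor control wells for full effect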
Rh110 interf inh: counter-screen for Apaf-1 inhibitors: fluorescence interference; shares compounds with Apaf1 inhib; Rh110 fluorescence interference, quenched caspase reaction; activation (fluorescence interference), % at 20 µM; 1,800 tested, under 10 active;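 active = signal rise of 40% or more at 20 µM, treated as a fluorescence artifact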
Fluor interf inh: shows fluorescence interference in the Apaf-1 inhibitor assay format; 460 tested, under 10 active; IC50, µM; fluorescence interference counterscreen, Apaf-1 assay format; shares compounds with Apaf1 inhib; call rule not given here
* = called active by the depositor; ? = inconclusive; . = not tested or not shown. An excerpt weighted towards active compounds, which were near 1.7% of everything screened.

SMILES | EBNA-1 inhibitor | Apaf1 inhib | ZTA DNA inh | UBC13 polyUb | PREPL inh | Apaf-1 inh conf2 | Rh110 interf inh | others
C[C@@H]1CN([C@@H](C)CO)C(=O)Cc2cc(NC(=O)Nc3ccc(F)cc3)ccc2O[C@@H]1CN(C)Cc1ccc(Cl)c(Cl)c1 | . | 22 | . | -16 | 14 | . | .
COc1ccc(CNC(=O)c2c(C)oc3c2C(=O)c2ccccc2C3=O)cc1 | 1 | 67* | 16 | -35 | 29 | 71* | 12 | Fluor interf inh=>100
COCc1[nH]nc2c1C(c1ccc(OC)c(OC)c1)C(C#N)=C(N)O2 (stereo not given) | 5 | 0 | 9 | -1 | -4 | . | .
O=C(C1CC(=O)N(c2ccc3c(c2)OCCO3)C1)N1CCN(c2ccccc2)CC1 (stereo not given) | 5 | -16 | 8 | 2 | 33 | . | .
O=C(c1ccccc1)c1ccc(OCC(O)CNC2CCCc3ccccc32)cc1 (stereo not given) | -7 | 52* | 13 | 25 | -18 | 20 | 10
Nc1ccc(Oc2ccc3nc(-c4ccccc4)c(-c4ccccc4)nc3c2)cc1 | 5 | 21 | -8 | -8 | 19 | . | .
Oc1cccc(C=NCc2ccccc2)c1O | 2 | 82* | -24 | -23 | 25 | 8 | -6
COc1ccc(-c2oc3ncnc(NCCN4CCOCC4)c3c2-c2ccc(OC)cc2)cc1 | 7 | 42* | -1 | 35 | 21 | 25 | 15
O=C(COc1cccnc1[N+](=O)[O-])Nc1cccc2ccccc12 | . | -5 | 3 | 7 | 9 | . | .
CC(C)(C)n1nnnc1C(c1ccc(C#N)cc1)N1CCCC2(CCCCC2)C1 (stereo not given) | 13 | 1 | 5 | -5 | 9 | . | .
Cc1cccc(/C=C/c2nc3ccccc3c(=O)[nH]2)c1 | 3 | 10 | 30 | 8 | -5 | . | .
COc1ccccc1N1CCN(C(=O)c2ccc3c(Cl)c4c(nc3c2)CCCC4)CC1 | 2 | 41* | -8 | 14 | 15 | 19 | 5
CCOc1cc2c(C#N)c(N3CCCCC3)nc(N)c2c(N)n1 | -3 | 97* | -2 | -33 | 27 | 37 | 0
COc1cc([N+](=O)[O-])cc(/C=N/NC(=O)C(C)Nc2cccc3ccccc23)c1O (stereo not given) | 4 | 93* | 1 | -46 | 15 | 21 | 0
CC1=NN(c2ccc(F)cc2)C(=O)C1C(c1cccc(O)c1)c1c(C)[nH]n(-c2ccc(F)cc2)c1=O (stereo not given) | 1 | 91* | 1 | -40 | 25 | 20 | -4
CCCCNc1c(-c2ccc(SC3CCCCC3)cc2)nc2cnccn12 | . | 42* | . | ? | 16 | 33 | 26
CN1C(=O)CC(Nc2cccc3cccc(N)c23)C1=O (stereo not given) | 5 | 54* | 20 | -13 | 6 | 12 | 3
CCOC(=O)c1cc(-c2ccc(/C=C3/C(=O)N(c4ccc(C(=O)O)cc4)N=C3C)o2)ccc1Cl | -2 | 50* | 9 | -46 | -1 | 30 | 7
Cc1ccccc1NC(=O)NCc1cccnc1 | -6 | -5 | -27 | 3 | 8 | . | .
O=C(Cn1cnc2c(cnn2-c2ccccc2)c1=O)N1CCN(c2ccc(F)cc2)CC1 | 2 | -10 | -6 | 2 | 26 | . | .
Cc1ccccc1NC(=O)C1CC(=O)OC12CCOC(C)(C)C2 (stereo not given) | 10 | -13 | 16 | 10 | 4 | . | .
COc1ccc(OC)c(Nc2c3c(nc4ccccc24)CCC3)c1 | 8 | 5 | -10 | -2 | 18 | . | .
COCCNC(=O)CN1C(=O)NC2(CCOc3ccccc32)C1=O (stereo not given) | -5 | 46* | -7 | 8 | 20 | 25 | 1
Cc1ccc(C2C(C#N)=C(N)Oc3n[nH]c(-c4cccs4)c32)cc1 (stereo not given) | 9 | 26 | -6 | 2 | -3 | . | .
O=c1[nH]c(Nc2ccccc2Cl)cc2ccccc12 | 2 | 98* | 8 | -61 | 20 | 79* | 14 | Fluor interf inh=>100
NC(=O)c1c(NC(=O)c2cccs2)sc2c1CCCCCC2 | 0 | -5 | 3 | 8 | -2 | . | .
